The target in data set [1] is T1, Coagulation factor XII (Homo sapiens) (UniProt P00748).
T1 sequence (whole entry): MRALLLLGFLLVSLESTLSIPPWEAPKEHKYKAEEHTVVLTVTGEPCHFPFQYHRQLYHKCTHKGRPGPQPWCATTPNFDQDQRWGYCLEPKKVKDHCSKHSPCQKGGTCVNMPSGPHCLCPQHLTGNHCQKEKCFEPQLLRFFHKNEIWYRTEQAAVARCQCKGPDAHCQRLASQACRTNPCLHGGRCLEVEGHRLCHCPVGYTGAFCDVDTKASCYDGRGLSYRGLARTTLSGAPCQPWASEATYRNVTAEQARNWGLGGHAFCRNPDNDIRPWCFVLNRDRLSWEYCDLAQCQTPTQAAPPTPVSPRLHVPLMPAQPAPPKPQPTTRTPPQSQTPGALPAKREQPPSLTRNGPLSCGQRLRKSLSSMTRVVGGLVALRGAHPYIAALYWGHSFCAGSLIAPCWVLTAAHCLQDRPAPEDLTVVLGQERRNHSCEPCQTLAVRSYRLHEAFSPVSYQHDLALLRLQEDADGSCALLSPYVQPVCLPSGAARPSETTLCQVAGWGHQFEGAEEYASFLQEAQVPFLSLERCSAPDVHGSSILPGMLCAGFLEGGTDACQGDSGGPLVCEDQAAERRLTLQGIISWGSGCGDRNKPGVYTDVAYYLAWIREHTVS
The data set is described as follows: Time dependent inhibition of human coagulation factor XIIA using Boc-Gln-Gly-Arg-AMC as fluorogenic substrate at 0.5 to 132 uM by fluorescence assay. The settings on record: dose 0.0005-132 µM, in the assay text read “0.5 nM to 132 uM” for “0.5 to 132 uM”. Put shortly: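 Buffer: Tris-Cl pH 7.4 with NaCl, MgCl2, CaCl2, 0.1% BSA and 0.01% Triton X-100. Fluorescence (ex 355/em 460 nm) read kinetically every 87 s for up to 180 min. IC50 calculated at each time point and plotted against time.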

Data set [2] has as its target Plasma kallikrein (Homo sapiens, UniProt P03952). The data set is described as follows: Inhibition of human kallikrein using Mes-dArg-Pro-Arg-AMC as fluorogenic substrate measured at 1 min interval for 1 hr by fluorometric assay.
Data set [3] concerns the target T1, Coagulation factor XII (Homo sapiens). The data set can be described thus: Inhibition of human coagulation factor XIIA using Boc-Gln-Gly-Arg-AMC as fluorogenic substrate at 100 nM measured at 1 min interval for 1 hr by fluorometric assay relative to control. Summed up: (§1)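 Screening of crude microscale amide-coupling products. Conversion was measured by 1H NMR and product content normalised to 76 µmol/L in DMSO, then tested at 1 µM and 100 nM in the fluorogenic FXIIa or thrombin assay. A 0-conversion reaction served as blank. Percent inhibition is from triplicates.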

For data set [4], the target named is Prothrombin (Homo sapiens, UniProt P00734). The data set is described as follows: Inhibition of human coagulation factor thrombin using Boc-Val-Pro-Arg-AMC as fluorogenic substrate at 100 nM measured at 1 min interval for 1 hr by fluorometric assay relative to control. Summed up: as §1
The species entered for data set [5] is Homo sapiens. The data set can be described thus: Selectivity index, ratio of IC50 for inhibition of human coagulation factor alpha-thrombin using Boc-Val-Pro-Arg-AMC as fluorogenic substrate to IC50 for inhibition of human coagulation factor XIIA using Boc-Gln-Gly-Arg-AMC as fluorogenic substrate incubated for 1 hr by fluorometric assay.
Data set [6] concerns the target T2, Monoglyceride lipase (Homo sapiens, UniProt Q99685).
T2 sequence (Q99685 whole entry): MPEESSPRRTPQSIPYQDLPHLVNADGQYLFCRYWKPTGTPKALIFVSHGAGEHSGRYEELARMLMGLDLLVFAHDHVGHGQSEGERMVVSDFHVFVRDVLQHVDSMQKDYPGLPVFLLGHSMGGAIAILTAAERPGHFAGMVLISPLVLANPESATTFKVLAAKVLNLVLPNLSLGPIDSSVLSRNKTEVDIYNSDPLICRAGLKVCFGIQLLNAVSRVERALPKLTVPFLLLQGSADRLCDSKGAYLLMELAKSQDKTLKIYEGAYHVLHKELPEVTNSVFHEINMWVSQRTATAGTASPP
The data set is described as follows: Inhibition of human recombinant MAGL using 1,3-dihydroxypropan-2-yl 4-pyren-1-ylbutanoate as substrate measured after 45 mins by reverse-phase HPLC-based fluorescence assay.

For data set [7], the system named is Plasma. The data set can be described thus: Antiplatelet activity in […] assessed as inhibition of MDA-MB-231-induced platelet aggregation at 0.1 to 10 uM by light transmission aggregometry. The note with it: Homo sapiens, dose 0.1-10 µM. The class given is functional.
In data set [8] the test system is Blood. The data set is described as follows: Anticoagulant activity in human blood assessed as concentration required to double the activated partial thromboplastin time incubated for 1 min followed by aPTT reagent based assay. The class given is functional. Put shortly:
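Compounds were tested at 300 µM, and the increase was expressed relative to DMSO. The doubling concentration (EC2×) is the concentration prolonging aPTT twofold. At least triplicate, mean ± SD.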

In data set [9] the test system is HepG2. The data set is described as follows: Cytotoxicity against human HepG2 cells assessed as reduction in cell viability at 100 uM incubated for 48 hrs by alamar blue assay relative to control. The settings on record: hepg2, 48 h. The class given is cell-based.
For data set [10], the system named is Plasma. The data set can be described thus: Antiplatelet activity in […] assessed as inhibition of thrombin-induced platelet aggregation at 1 to 10 uM by light transmission aggregometry. The class given is functional. The note with it: Homo sapiens, dose 1-10 µM.
Data set [11] has as its system Plasma. The data set can be described thus: Antiplatelet activity in […] assessed as inhibition of MDA-MB-231-induced platelet aggregation at 10 uM by light transmission aggregometry. The class given is functional. The settings on record: Homo sapiens.
The test system of data set [12] is Plasma. The data set can be described thus: Antiplatelet activity in […] assessed as inhibition of MDA-MB-231-induced platelet aggregation by light transmission aggregometry. The class given is functional. The note with it: Homo sapiens, dose 0.1-10 µM.
In data set [13] the target is T1, Coagulation factor XII (Homo sapiens). The data set can be described thus: Binding affinity to human plasma coagulation factor XIIA assessed as compound-adduct formation at molar ratio of 1:20 preincubated for 4 mins followed by desalination and measured after 120 mins by SEC/ESI-TOF mass spectra analysis. The class given is cell-free. Summed up: (§2)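 β-FXIIa incubated with inhibitor at a 1:20 molar ratio, then size-exclusion chromatography coupled to ESI-MS to measure the mass of enzyme–inhibitor complexes. Further runs checked complex stability to probe reversibility.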

Data set [14] shares this target. The data set can be described thus: Binding affinity to human plasma coagulation factor XIIA assessed as compound-adduct formation at molar ratio of 1:20 preincubated for 4 mins followed by desalination and measured after 5 mins by SEC/ESI-TOF mass spectra analysis. The class given is cell-free. Put shortly: as §2
Data set [15] relates to Plasma. The data set can be described thus: Antiplatelet activity in human platelet-rich plasma assessed as inhibition of MDA-MB-231 induced platelet activation by measuring reduction in ATP release preincubated for 20 mins followed by tumor cell addition and measured after 30 mins by luciferin-based luminescence assay. The class given is functional, cell-free. The settings on record: time 50.0 min. Put shortly:
(§3)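 Platelet activation measured as dense-granule ATP release by firefly luciferase bioluminescence. Compound-treated platelets were activated with MDA-MB-231 cells, thrombin or TRAP-6. TRAP-6-induced signal was set as 100%. Triplicate, mean ± SD.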

Data set [16] relates to Plasma. The data set can be described thus: Antiplatelet activity in human platelet-rich plasma assessed as inhibition of TRAP6 induced platelet activation by measuring reduction in ATP release at 10 uM preincubated for 20 mins followed by TRAP6 addition and measured after 10 mins by luciferin-based luminescence assay. The class given is functional, cell-free. The note with it: time 30.0 min. Summed up:
as §3

Data set [17] has as its system Plasma. The data set can be described thus: Antiplatelet activity in […] assessed as inhibition of MDA-MB-231-induced platelet aggregation at 1 uM by light transmission aggregometry. The class given is functional. The settings on record: Homo sapiens.

The source made the active and inactive calls. The rule behind the calls is not given here.

Here are results for two compounds from ChEMBL document CHEMBL4673255, “Acylated 1H-1,2,4-Triazol-5-amines Targeting Human Coagulation Factor XIIa and Thrombin: Conventional and Microscale Synthesis, Anticoagulant Properties, and Mechanism of Action” (J Med Chem, 2020).

Chain of Plasma kallikrein (P03952 20-390 limits assumed): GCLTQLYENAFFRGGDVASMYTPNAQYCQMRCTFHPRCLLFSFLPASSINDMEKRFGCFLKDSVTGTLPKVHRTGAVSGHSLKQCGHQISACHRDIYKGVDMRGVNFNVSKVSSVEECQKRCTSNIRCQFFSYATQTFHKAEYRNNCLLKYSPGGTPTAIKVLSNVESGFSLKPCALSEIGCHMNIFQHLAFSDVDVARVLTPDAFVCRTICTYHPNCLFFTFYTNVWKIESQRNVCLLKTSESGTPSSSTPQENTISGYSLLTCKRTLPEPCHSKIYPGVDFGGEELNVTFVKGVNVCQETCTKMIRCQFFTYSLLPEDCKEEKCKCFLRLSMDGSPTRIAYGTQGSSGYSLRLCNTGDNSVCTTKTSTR
Chain of Plasma kallikrein (P03952 391-638 limits assumed): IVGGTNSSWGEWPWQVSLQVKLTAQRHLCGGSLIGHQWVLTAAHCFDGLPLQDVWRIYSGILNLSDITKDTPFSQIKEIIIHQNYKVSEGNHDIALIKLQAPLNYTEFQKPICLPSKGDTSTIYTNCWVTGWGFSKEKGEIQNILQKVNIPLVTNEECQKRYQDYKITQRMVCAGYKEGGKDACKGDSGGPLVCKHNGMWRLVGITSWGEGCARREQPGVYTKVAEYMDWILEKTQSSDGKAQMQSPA

As to `Nc1nc(-c2ccccn2)nn1C(=O)c1cccc2ccccc12`, in data set [1], the TDI result is “Active”. The IC50 in [2] and in [6] was above 5 µM throughout. In addition, the inhibition in [3] is 77%; in data set [4], 13%. Also, the Ratio IC50 in data set [5] turned out to be 13. Also, the inhibition result in [7] is “inactive”. Also, the 2aPTT in [8] turned out to be 236 µM. Besides, the Activity in data set [9] turned out to be 8%.

For the compound `Nc1nc(-c2ccccn2)nn1C(=O)c1ccc2ccccc2c1`, the inhibition entry in data set [10], in data set [11], in data set [16] and in data set [17] was “Active” throughout. For the same compound, the inhibition result in data set [12] was “Dose-dependent effect”; in data set [3], 19%; in data set [4], 55%; in data set [15], “Dose-dependent effect”. In addition, the half-inhibitory concentration (IC50) in [2] and in [6] was above 5 µM each time. Further, the outcome in data set [13] and in data set [14] was inactive. For the same compound, in data set [8], the 2aPTT worked out at 107 µM. Moreover, the Activity in data set [9] worked out at 25%.
